Laboratory results taken from ChEMBL document CHEMBL4706580, “4-Amino-1,2,4-triazole-3-thione-derived Schiff bases as metallo-β-lactamase inhibitors” (Eur J Med Chem, 2020).
pKi: −log10 of the molar value. The source made the active and inactive calls. No cut-off for these calls is given here.

How the values were obtained:
[1] = Inhibition of beta-lactamase VIM2 (unknown origin) expressed in Escherichia coli BL21(DE3) using imipenem as substrate by measuring substrate hydrolysis at 100 uM by spectrophotometric analysis
How it was run: (§1)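 Purified enzyme (overproduced in E. coli BL21(DE3), pET-9a; ion-exchange and gel filtration), 1-70 nM final. Reporter substrate 150 μM imipenem, read at 300 nm, 30 °C, 50 mM HEPES pH 7.5. Single-point screen at 100 or 200 μM; Ki from v0/vi vs [I] (0.5–1,000 μM final) assuming competitive inhibition, or Dixon plot. Triplicate.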

[2] = Inhibition of beta-lactamase L1 (unknown origin) expressed in Escherichia coli BL21(DE3) using nitrocefin as substrate by measuring substrate hydrolysis preincubated for 30 mins by spectrophotometric analysis
How it was run: (§2)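 Enzyme 0.2–0.8 nM in 25 mM HEPES pH 7.5 with 50 μM ZnCl2 final, pre-incubated 30 min at 21 °C with inhibitor (100 μM screen). Nitrocefin 100 μM final, read at 482 nm, 30 °C. Residual activity vs three uninhibited samples; Ki (1–100 μM inhibitor) from Hanes linearization, competitive model. Triplicate.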

[3] = Inhibition of beta-lactamase NDM1 (unknown origin) expressed in Escherichia coli BL21(DE3) using cefotaxime/nitrocefin as substrate by measuring substrate hydrolysis at 100 uM by spectrophotometric analysis
[4] = Inhibition of beta-lactamase VIM2 (unknown origin) expressed in Escherichia coli BL21(DE3) using imipenem as substrate by measuring substrate hydrolysis at 200 uM by spectrophotometric analysis; how it was run: as §1
[5] = Inhibition of beta-lactamase CphA (unknown origin) expressed in Escherichia coli BL21(DE3) using imipenem as substrate by measuring substrate hydrolysis by spectrophotometric analysis
How it was run: (§3)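 Enzyme 0.2–0.8 nM in 15 mM cacodylate pH 6.5, no added zinc, pre-incubated 30 min at 21 °C with inhibitor (100 μM screen). Imipenem substrate added from 10 mM stock; hydrolysis at 300 nm, 30 °C. Residual activity vs three uninhibited samples; Ki (1–100 μM inhibitor) by Hanes linearization, competitive model. Triplicate.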

[6] = Inhibition of beta-lactamase IMP-1 (unknown origin) expressed in Escherichia coli BL21(DE3) using imipenem as substrate by measuring substrate hydrolysis at 100 uM by spectrophotometric analysis; how it was run: as §1
[7] = Inhibition of beta-lactamase NDM1 (unknown origin) expressed in Escherichia coli BL21(DE3) using cefotaxime/nitrocefin as substrate by measuring substrate hydrolysis at 200 uM by spectrophotometric analysis
[8] = Inhibition of beta-lactamase VIM4 (unknown origin) expressed in Escherichia coli BL21(DE3) using imipenem as substrate by measuring substrate hydrolysis by spectrophotometric analysis; how it was run: as §1
[9] = Inhibition of beta-lactamase IMP-1 (unknown origin) expressed in Escherichia coli BL21(DE3) using imipenem as substrate by measuring substrate hydrolysis at 200 uM by spectrophotometric analysis; how it was run: as §1
[10] = Inhibition of beta-lactamase L1 (unknown origin) expressed in Escherichia coli BL21(DE3) using nitrocefin as substrate by measuring substrate hydrolysis at 200 uM preincubated for 30 mins by spectrophotometric analysis
[11] = Inhibition of beta-lactamase L1 (unknown origin) expressed in Escherichia coli BL21(DE3) using nitrocefin as substrate by measuring substrate hydrolysis at 100 uM preincubated for 30 mins by spectrophotometric analysis; how it was run: as §2
[12] = Inhibition of beta-lactamase CphA (unknown origin) expressed in Escherichia coli BL21(DE3) using imipenem as substrate by measuring substrate hydrolysis at 100 uM by spectrophotometric analysis; how it was run: as §3
[13] = Inhibition of beta-lactamase VIM2 (unknown origin) expressed in Escherichia coli BL21(DE3) using imipenem as substrate by measuring substrate hydrolysis by spectrophotometric analysis; how it was run: as §1
[14] = Inhibition of beta-lactamase VIM-2 (unknown origin) expressed in Escherichia coli LZ2310 assessed as potentiation of cefoxitin antibacterial activity by measuring cefoxitin induced diameter of inhibition zone at 40 uM incubated for 18 hrs by disk diffusion method (reference value: 14 mm)
How it was run: (§4)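 Efflux-deficient E. coli LZ2310 (NorE, MdfA, AcrA knocked out) carrying pLB-II with the cloned MBL gene. Mueller-Hinton, CLSI disk diffusion; antibiotic disks (30 µg cefoxitin for VIM-2, 10 µg ampicillin for VIM-4, 30 µg ceftazidime for NDM-1/IMP-1) loaded with inhibitor in DMSO (≤15 µL). Zone diameter after 18 h, 35 ± 1 °C; DMSO and 220 µg EDTA controls. Triplicate.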

[15] = Inhibition of beta-lactamase VIM4 (unknown origin) expressed in Escherichia coli BL21(DE3) using imipenem as substrate by measuring substrate hydrolysis at 100 uM by spectrophotometric analysis; how it was run: as §1
[16] = Inhibition of beta-lactamase VIM-4 (unknown origin) expressed in Escherichia coli LZ2310 assessed as potentiation of ampicillin antibacterial activity by measuring ampicillin induced diameter of inhibition zone at 40 uM incubated for 18 hrs by disk diffusion method (reference value: 6 mm); how it was run: as §4
[17] = Inhibition of beta-lactamase NDM1 (unknown origin) expressed in Escherichia coli BL21(DE3) using cefotaxime/nitrocefin as substrate by measuring substrate hydrolysis by spectrophotometric analysis
How it was run: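 His-tagged enzyme from E. coli BL21(DE3) pET-15b, affinity-purified, 1-70 nM final. Reporter substrate 120 μM cefotaxime (260 nm) or 100 μM nitrocefin (482 nm), 30 °C, 50 mM HEPES pH 7.5. Inhibitor 0.5–1,000 μM final; competitive Ki from v0/vi vs [I] slope or Dixon plot. Triplicate.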

Row | inhibition [1] | inhibition [3] | inhibition [4] | inhibition [6] | inhibition [7] | inhibition [9] | inhibition [10] | inhibition [11] | inhibition [12] [%] | inhibition zone (IZ) [14] [mm] | inhibition [15] [%] | inhibition zone (IZ) [16] [mm] | SMILES | pKi [2] | pKi [5] | pKi [8] | pKi [13] | pKi [17]
1 | inactive | inactive | inactive | 50% | inactive | – | – | – | – | – | – | – | Oc1ccc(/C=N/n2c(-c3cc(O)ccc3O)n[nH]c2=S)c(O)c1 | 4.82 | 5.30 | 5.52 | – | –
2 | inactive | – | inactive | – | 60% | 50% | inactive | inactive | – | – | – | – | Cc1ccccc1-c1n[nH]c(=S)n1/N=C/c1ccccc1C#N | – | – | 5.19 | – | –
3 | – | – | – | 48% | 60% | – | – | 59% | 51 | 14 | 57 | – | O=C(O)c1ccccc1/C=N/n1c(Cc2ccccc2)n[nH]c1=S | – | – | – | 5.49 | –
4 | – | – | – | 66% | 50% | – | – | 30% | 35 | – | – | – | Oc1ccc(/C=N/n2c(-c3cccc(Cl)c3)n[nH]c2=S)c(O)c1 | – | – | 5.52 | – | –
5 | inactive | inactive | inactive | 47% | inactive | – | – | – | – | – | 32 | – | Cc1ccccc1-c1n[nH]c(=S)n1/N=C/c1cc(O)ccc1[N+](=O)[O-] | 4.80 | 5.05 | – | – | –
6 | – | – | – | 54% | – | – | – | 46% | – | 14 | – | 6 | Oc1ccc(/C=N/n2c(-c3ccccc3)n[nH]c2=S)c(O)c1 | – | 4.59 | 5.77 | – | –
7 | – | inactive | – | inactive | inactive | inactive | inactive | inactive | – | – | 55 | – | Oc1ccc(/C=N/n2c(-c3ccc4ccccc4c3)n[nH]c2=S)c(O)c1 | – | – | – | – | –
8 | – | 50% | – | 55% | – | – | – | 40% | – | 14 | – | – | Oc1ccc(/C=N/n2c(-c3cc(Cl)cc(Cl)c3)n[nH]c2=S)c(O)c1 | – | – | 5.40 | 5.42 | –
9 | inactive | 32% | inactive | inactive | – | inactive | inactive | inactive | – | – | 49 | – | O=C(O)c1ccccc1/C=N/n1c(-c2ccccc2-c2ccccc2)n[nH]c1=S | – | – | – | – | –
10 | inactive | inactive | inactive | inactive | inactive | inactive | inactive | inactive | – | – | 55 | – | Oc1ccc(/C=N/n2c(-c3cc4ccccc4[nH]3)n[nH]c2=S)c(O)c1 | – | – | – | – | –
11 | – | – | – | 45% | – | – | – | 51% | – | 14 | 54 | – | Oc1ccc(/C=N/n2c(CCc3ccccc3)n[nH]c2=S)c(O)c1 | – | 5.22 | – | 5.05 | 3.77
12 | inactive | 45% | inactive | inactive | – | inactive | inactive | inactive | – | – | – | – | S=c1[nH]nc(-c2ccccc2-c2ccccc2)n1/N=C/c1ccc(OCc2ccccc2)cc1 | – | – | – | – | –
13 | 35% | inactive | – | inactive | inactive | inactive | – | – | – | – | – | – | O=C(O)c1ccccc1/C=N/n1c(-c2cccc(Br)c2)n[nH]c1=S | 5.52 | – | 5.70 | – | –
14 | inactive | inactive | inactive | 43% | inactive | – | – | 56% | 59 | – | – | 6 | Cc1ccccc1-c1n[nH]c(=S)n1/N=C/c1ccc([N+](=O)[O-])cc1 | – | – | 5.85 | – | –
15 | inactive | inactive | inactive | 37% | inactive | – | – | 43% | 35 | – | – | – | Cc1ccccc1-c1n[nH]c(=S)n1/N=C/c1ccc(O)cc1 | – | – | 5.89 | – | –
16 | – | – | – | 35% | – | – | – | – | 56 | – | 53 | – | O=C(O)c1ccccc1/C=N/n1c(-c2cccc3ccccc23)n[nH]c1=S | 5.96 | – | – | 4.84 | 4.12
17 | inactive | inactive | inactive | inactive | inactive | inactive | inactive | inactive | – | – | 50 | – | Oc1ccc(/C=N/n2c(C(c3ccccc3)c3ccccc3)n[nH]c2=S)c(O)c1 | – | – | – | – | –
18 | inactive | – | inactive | inactive | 60% | inactive | – | – | – | – | – | – | O=C(O)c1ccccc1/C=N/n1c(-c2ccc3ccccc3c2O)n[nH]c1=S | 6.30 | – | 5.70 | – | –
19 | – | 32% | – | 34% | – | – | inactive | inactive | – | – | – | – | Cc1ccccc1-c1n[nH]c(=S)n1/N=C/c1ccccc1 | – | 4.15 | 4.70 | 4.70 | –
20 | inactive | – | inactive | inactive | – | inactive | – | 40% | – | – | 51 | – | O=C(O)c1ccccc1/C=N/n1c(-c2cccc(F)c2)n[nH]c1=S | – | – | – | – | –
21 | 45% | 65% | – | inactive | – | inactive | inactive | inactive | – | – | 65 | – | Oc1ccc(/C=N/n2c(-c3cccc(-c4ccccc4)c3)n[nH]c2=S)c(O)c1 | – | – | – | – | –
22 | inactive | inactive | inactive | 64% | inactive | – | inactive | inactive | – | – | 30 | – | Oc1ccc(/C=N/n2c(Cc3ccc4ccccc4c3)n[nH]c2=S)c(O)c1 | – | – | – | – | –
23 | 30% | – | – | inactive | 50% | inactive | – | 45% | – | – | – | – | O=C(O)c1cccc(-c2cccc(/C=N/n3c(-c4ccc5ccccc5c4)n[nH]c3=S)c2)c1 | – | – | 5.55 | – | –
